Screens (PubChem BioAssay)
Only some compounds are listed: those with a hit (about 1.6% of all), similar ones and a draw of the others.
DNMT1 inh – human DNMT1 methyltransferase inhibitors, primary screen, biochemical, molecular beacon, fluorescence, HinP1I cleavage, uHTS; DNA (cytosine-5)-methyltransferase 1 (Homo sapiens), P26358; inhibition (reported as % activation of signal), % at 10 µM; hit rate 0.83% among 360,000; AID 588458, 2011; in the data active = inhibition above about 50%
F508del corr – F508del CFTR correction, initial screen, CFBE line, single point; CFBE cells, YFP halide quenching; stimulated with forskolin plus potentiator P3; % fluorescence drop versus neutral controls; activity (quench increase), % at 7.58 µM; hit rate 0.36% among 350,000; AID 720511, 2013;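 active = mean added fluorescence quench of at least 8% versus neutral control, with both replicates also reaching 8%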;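 note: cells transiently co-express mutant CFTR-F508del with the halide-sensitive YFP; corrector assay measuring rescue of mutant channel to the surface after 24 h compound exposure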
LMPTP inh – LMPTP phosphatase inhibitors, primary screen, biochemical, fluorescence intensity, uHTS. recombinant LMPTP-A, OMFP fluorogenic substrate. inhibition, % at 20 µM. hit rate 0.22% among 360,000;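 active = compounds that cut the enzyme signal by at least half of the control window in the single-dose screen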
Target sequence (P24666 whole entry, looked up): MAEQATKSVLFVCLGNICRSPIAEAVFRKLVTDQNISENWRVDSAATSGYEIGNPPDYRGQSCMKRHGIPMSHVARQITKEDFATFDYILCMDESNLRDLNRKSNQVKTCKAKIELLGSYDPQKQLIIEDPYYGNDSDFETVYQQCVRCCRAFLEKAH
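Test system – LMPTP-A phosphatase enzyme · Quantity – 0.625 nM LMPTP-A final · Reagent – OMFP substrate, 400 µM final · Dosing – one test concentration per compound, 20 µM, with 3% DMSO overall · Timing – 50 min enzyme reaction at room temperature, protected from light · Detection – fluorescence intensity · Controls – substrate-only low control, DMSO enzyme-plus-substrate high control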
Scp-1 inhibitor – Scp-1 phosphatase inhibitors, primary screen, biochemical, colorimetric, uHTS | inhibition, % at 20 µM | Carboxy-terminal domain RNA polymerase II polypeptide A small phosphatase 1 (Homo … | Recombinant Scp1, phosphopeptide, malachite green phosphate absorbance | hit rate 0.88% among 340,000;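 active = inhibition above about 50% at 20 µM, limit read from the data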
Target sequence (Q9GZU7 76-261 limits assumed): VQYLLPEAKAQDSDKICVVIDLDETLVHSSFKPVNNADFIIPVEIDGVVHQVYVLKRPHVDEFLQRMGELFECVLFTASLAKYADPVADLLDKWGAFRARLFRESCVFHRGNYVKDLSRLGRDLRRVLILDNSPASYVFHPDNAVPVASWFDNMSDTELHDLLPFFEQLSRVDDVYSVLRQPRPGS
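Test system: SCP-1 catalytic domain; Buffer or medium: Acidic Tris acetate buffer with magnesium and detergent; Also added: Phosphorylated 17-residue peptide substrate; Compound: single 20 µM dose, 1% DMSO; Schedule: enzyme reaction 45 min at room temperature, colour 5 min, stabilisation 30 min; Signal: Phosphate-binding colour reagent, absorbance read at 630 nm.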
SUMO1-SIM PPI – modulators of SUMO1 protein-protein interactions, primary screen, biochemical, uHTS | inhibition, % at 20 µM | hit rate 0.33% among 360,000 | SUMO1 binding to a labelled peptide, TR-FRET, 1 h; in the data active = inhibition above about 37%
Target sequence (P63165 whole entry, looked up): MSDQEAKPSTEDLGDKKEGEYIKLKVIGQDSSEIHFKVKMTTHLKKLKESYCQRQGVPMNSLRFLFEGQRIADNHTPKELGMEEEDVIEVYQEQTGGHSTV
STEP block – STEP phosphatase inhibitors, primary screen, biochemical, fluorescence intensity, uHTS. Tyrosine-protein phosphatase non-receptor type 5 (Homo sapiens), P54829. recombinant STEP, OMFP fluorogenic substrate. inhibition, % at 20 µM. hit rate 0.25% among 360,000;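 active = inhibition at 20 µM, scaled per plate between control wells, above about 37%, limit read from the data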
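Measure: Control-normalized % inhibition with plate pattern correction | Test system: STEP phosphatase, cell-free reaction | Medium: pH 6.0 Bis-Tris with DTT and Tween 20 | Technique: Fluorescence, 480/540 nm | Times: Reaction 20 min, ambient temperature | Doses: Single compound dose of 20 µM, 1% DMSO final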
Beacon interf DR – spectral interference with molecular beacon fluorescence, dose response, artefact control for DNMT1 inhibitor project, biochemical, fluorescent molecular beacon | spectral interference counter-screen | IC50, µM | shares compounds with DNMT1 inh | 200 tested, under 10 active; call rule not given here
DNMT1 confirm – DNMT1 methyltransferase inhibitor retest, confirmation, biochemical, molecular beacon, fluorescence, single concentration | hit rate 8% among 2,300 | shares compounds with DNMT1 inh | inhibition, % at 10 µM | DNMT1 molecular beacon HinP1I cleavage;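 active = average inhibition of at least 30% in the single-concentration confirmation test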
Beacon interf – counter-screen for DNMT1 inhibitors: spectral interference. hit rate 1% among 2,300. shares compounds with DNMT1 inh. activation (fluorescence interference), % at 10 µM. DNMT1 molecular beacon spectral interference counterscreen, fluorescence 485/520;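 active = activation of at least 30% at 10 µM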;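 note: DNMT1 catalytic domain with a HinP1I cleavage step and a FAM/dabcyl DNA beacon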
Of the large screens only hits and unclear results are named; the others gave an inactive call (follow-up assays come after a bar, where shown).

CO[C@H](CN(C)C(=O)c1ccccc1F)[C@@H](C)CN([C@H](C)CO)S(=O)(=O)c1ccc(Cl)cc1	none (no result: DNMT1 inh, LMPTP inh, Scp-1 inhibitor, SUMO1-SIM PPI, STEP block)
Cc1ccc(OCC(=O)c2c(N)n(C)c(=O)n(C)c2=O)c([N+](=O)[O-])n1	DNMT1 inh 82, Scp-1 inhibitor 66 | DNMT1 confirm inactive | Beacon interf inactive
Cc1c(C(=O)NCCC2=CCCCC2)oc2ccc(S(=O)(=O)N3CCOCC3)cc12	none (no result: F508del corr)
O=C1/C(=C/c2ccco2)Cc2ccccc21	DNMT1 inh 59 | DNMT1 confirm inactive | Beacon interf inactive
COc1ccc(-c2c(-c3cc(OC)cc(OC)c3)n(C)c3ccc(-c4ccc(OC)nc4)cc23)cc1	none
CCC1S/C(=N/S(=O)(=O)c2ccc(N)cc2)NC1=O (stereo not drawn)	DNMT1 inh 66 | DNMT1 confirm inactive | Beacon interf inactive
COc1ccc(NC(=O)N2C[C@H](O)COC[C@@H]3O[C@H](CC(=O)NC4Cc5ccccc5C4)CC[C@H]32)cc1	none (no result: DNMT1 inh, LMPTP inh, Scp-1 inhibitor, SUMO1-SIM PPI, STEP block)
CN(C)C(=O)c1cccc(-c2ccccc2[C@H]2[C@@H](C#N)N(C(=O)C3CCCC3)[C@@H]2CO)c1	none (no result: DNMT1 inh, LMPTP inh, Scp-1 inhibitor, SUMO1-SIM PPI, STEP block)
CC1(C(=O)NCC2CCOCC2)Cc2c(-c3cccc(C(F)(F)F)c3)ccnc2O1 (stereo not drawn)	DNMT1 inh 84 (no result: Scp-1 inhibitor) | DNMT1 confirm inactive | Beacon interf inactive
CC(C)NC(=O)NCC[C@H]1CC[C@H](NS(=O)(=O)c2ccccc2)[C@H](CO)O1	none (no result: DNMT1 inh, LMPTP inh, Scp-1 inhibitor, SUMO1-SIM PPI, STEP block)
Cc1ccc(CNC(=O)[C@H]2C[C@@H]2[C@H](NP(=O)(c2ccccc2)c2ccccc2)c2ccccc2)o1	DNMT1 inh 71 | DNMT1 confirm inactive | Beacon interf inactive
CC1(C(=O)NCCC(F)(F)F)Cc2c(-c3cccc(C(F)(F)F)c3)ccnc2O1 (stereo not drawn)	none (no result: Scp-1 inhibitor)
N#Cc1c(SCC(=O)Nc2ccc(C(F)(F)F)cc2)sc2c(O)cc(=O)[nH]c12	none
CC(=O)N1CCN(c2ccc(NC(=O)C(c3ccccc3)c3ccccc3)cc2)CC1	none
c1ccc2c(Nc3nc(-c4ccncc4)nc4ccccc34)cccc2c1	none
CCOc1cccc2cc(-c3cn4cc(C)ccc4n3)c(=O)oc12	DNMT1 inh 70 (no result: F508del corr) | DNMT1 confirm inactive | Beacon interf inactive
CCOC(=O)N1CCC(NS(=O)(=O)c2ccc3c(c2)oc(=O)n3C)CC1	DNMT1 inh 53 (no result: F508del corr) | DNMT1 confirm inactive | Beacon interf inactive
O=C(NC1CCCCC1)N1CC(=O)N2[C@H](CO)[C@H](c3ccc(/C=C/c4ccccc4)cc3)[C@H]2C1	none (no result: DNMT1 inh, LMPTP inh, Scp-1 inhibitor, SUMO1-SIM PPI, STEP block)
N#Cc1c(NC(=O)CSc2ncnc3sccc23)oc(-c2ccco2)c1-c1ccco1	DNMT1 inh 92 (no result: F508del corr) | DNMT1 confirm inactive | Beacon interf inactive
COc1ccc(-c2ccc3c(c2)O[C@@H](CN(C)CC2CCOCC2)[C@H](C)CN([C@H](C)CO)S3(=O)=O)cc1	none (no result: DNMT1 inh, LMPTP inh, Scp-1 inhibitor, SUMO1-SIM PPI, STEP block)
COc1ccccc1OCCSc1nc2ccccc2n1CC(=O)O	DNMT1 inh 79.5 (no result: Scp-1 inhibitor) | DNMT1 confirm inactive | Beacon interf inactive
O=C(Cc1ccccc1)Nc1cccc(N2CCCC2)c1	DNMT1 inh 78 (no result: F508del corr) | DNMT1 confirm inactive | Beacon interf inactive
Cc1cc(OC(C(=O)O)c2ccccc2)c2c(C)c(Cc3ccccc3)c(=O)oc2c1 (stereo not drawn)	DNMT1 inh 88 | DNMT1 confirm inactive | Beacon interf inactive
O=C(C[C@@H]1CC[C@H](NC(=O)Nc2cccc(F)c2)[C@@H](CO)O1)NCC1CC1	none (no result: DNMT1 inh, LMPTP inh, Scp-1 inhibitor, SUMO1-SIM PPI, STEP block)
Cc1noc(C)c1S(=O)(=O)Nc1ccc2c(c1)C(=O)N([C@@H](C)CO)C[C@@H](C)[C@H](CN(C)C(=O)c1ccccc1)OCCCC[C@@H](C)O2	none (no result: DNMT1 inh, LMPTP inh, Scp-1 inhibitor, SUMO1-SIM PPI, STEP block)
COc1ccc(NC(=O)Nc2ccc3c(c2)[C@H]2C[C@H](CC(=O)NCc4ccncc4)O[C@H](CO)[C@H]2O3)cc1	none (no result: DNMT1 inh, LMPTP inh, Scp-1 inhibitor, SUMO1-SIM PPI, STEP block)
Cc1cc2cc(CNC(=S)Nc3ccc(OC(F)(F)F)cc3)ccc2n1C	DNMT1 inh 57.0 | DNMT1 confirm inactive | Beacon interf inactive
CCOC(=O)c1c(C)[nH]c(C(=O)OC(C)C(=O)Nc2ccc(C)cc2)c1C (stereo not drawn)	DNMT1 inh 74 (no result: Scp-1 inhibitor) | DNMT1 confirm inactive | Beacon interf inactive
CCOC(=O)c1nn(-c2ccc(F)cc2)c(=O)cc1OCC(=O)Nc1ccc(OCC)cc1	DNMT1 inh 68.5 | Beacon interf DR inactive | DNMT1 confirm 79.7 | Beacon interf inactive
Cc1ccc(C(=O)Nc2cccc(C(F)(F)F)c2)cc1NC(=O)c1[nH]cnc1C(N)=O	DNMT1 inh 56 | DNMT1 confirm inactive | Beacon interf inactive
Cc1ccc(NC(=O)CC2C(=O)N(Cc3ccccc3)C(=S)N2NC(=O)c2ccccc2)c(C)c1 (stereo not drawn)	DNMT1 inh 80.7 | DNMT1 confirm inactive | Beacon interf inactive
O=C(N/N=C/c1cc([N+](=O)[O-])ccc1O)c1ccc(COc2ccc3c(c2)CCC3)o1	DNMT1 inh 72.0, LMPTP inh 68.7, Scp-1 inhibitor 80.8, STEP block 90.3 | DNMT1 confirm inactive | Beacon interf inactive
